Data from ChEMBL document CHEMBL1944564, “Discovery of a novel and potent class of F. tularensis enoyl-reductase (FabI) inhibitors by molecular shape and electrostatic matching” (J Med Chem, 2012).
Converted amounts (≈) assume the structure as drawn.

Columns and labels:
[1] = Inhibition of N-terminus His-tagged Francisella tularensis subsp. Tularensis Schu4 […] expressed in Escherichia coli […] cells assessed as conversion of crotonyl-CoA and NADH to butyryl-CoA and NAD+ preincubated for 30 mins by measured fluorescence analysis; parameters: species or system Francisella tularensis subsp. tularensis SCHU S4
How it was run: (§1)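 Recombinant N-terminal His-tagged F. tularensis FabI, expressed in E. coli BL21(DE3) and purified by Ni-affinity and size exclusion to >98%, was used at 0.2 μM. Inhibitor in DMSO was preincubated 30 min, then 200 μM crotonyl-CoA was added. The rate of decrease in NADH fluorescence (ex 340/em 450 nm) gave % inhibition versus a DMSO control.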

DL21 (DE3) = test: Inhibition of N-terminus His-tagged Francisella tularensis subsp. Tularensis Schu4 […] expressed in Escherichia coli […] cells assessed as conversion of crotonyl-CoA and NADH to butyryl-CoA and NAD+ preincubated at 100 uM for 30 mins by fluorescence analysis; conditions: Francisella tularensis subsp. tularensis SCHU S4; how it was run: as §1
Bacillus anthracis = test: Antibacterial activity against Bacillus anthracis after overnight incubation; assay type: functional
Staphylococcus aureus [2] = test: Antibacterial activity against Staphylococcus aureus after overnight incubation; assay type: functional
How it was run: (§2)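 Broth microdilution in LB with 2-fold serial dilutions of compound and ciprofloxacin as control.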

Staphylococcus aureus [3] = test: Antibacterial activity against methicillin-resistant Staphylococcus aureus after overnight incubation; assay type: functional; how it was run: as §2
Francisella tularensis = test: Antibacterial activity against Francisella tularensis after overnight incubation; assay type: functional
Yersinia pestis = test: Antibacterial activity against Yersinia pestis after overnight incubation; assay type: functional
Escherichia coli [4] = test: Antibacterial activity against Escherichia coli BW251113 after overnight incubation; assay type: functional; how it was run: as §2
Escherichia coli [5] = test: Antibacterial activity against Escherichia coli BW251113 harboring TolC deletion mutation after overnight incubation; assay type: functional

## Fc1ccc(Cn2cnc3ccccc32)cc1
[1]
  IC50: > 100 µM

## O=C(c1ccc(Cl)cc1)n1cnc2ccccc21
[1]
  IC50: > 100 µM

## Nc1ncc(Cc2ccc(Cl)cc2)s1
[1]
  IC50: 63 µM
DL21 (DE3)
  inhibition: 49%

## Clc1ccc(Cn2cnc3ccccc32)cc1Cl
Bacillus anthracis
  MIC: 50 µg/mL (≈ 180 µM)
Staphylococcus aureus [2]
  MIC: 50 µg/mL (≈ 180 µM)
Staphylococcus aureus [3]
  MIC: 50 µg/mL (≈ 180 µM)
Francisella tularensis
  MIC: 17.2 µg/mL (≈ 62.1 µM)
Yersinia pestis
  MIC: 25 µg/mL (≈ 90.2 µM)
[1]
  IC50: 4.7 µM
Escherichia coli [4]
  MIC: > 200 µg/mL
Escherichia coli [5]
  MIC: 25 µg/mL (≈ 90.2 µM)

## c1ccc(Cn2cnc3ccccc32)cc1
[1]
  IC50: > 100 µM

## Nc1nc2ccccc2n1Cc1ccc(Cl)cc1
[1]
  IC50: > 100 µM

## Cc1cc2ncn(Cc3ccc(Cl)cc3Cl)c2cc1C
Bacillus anthracis
  MIC: > 38 µg/mL
Staphylococcus aureus [2]
  MIC: 38 µg/mL (≈ 125 µM)
Staphylococcus aureus [3]
  MIC: 38 µg/mL (≈ 125 µM)
Francisella tularensis
  MIC: 4.3 µg/mL (≈ 14.1 µM)
Yersinia pestis
  MIC: > 38 µg/mL
[1]
  IC50: 0.7 µM
Escherichia coli [4]
  MIC: > 200 µg/mL
Escherichia coli [5]
  MIC: 19 µg/mL (≈ 62.3 µM)

## Cc1cc2ncn(Cc3ccc(Cl)c(Cl)c3)c2cc1C
Bacillus anthracis
  MIC: 9.4 µg/mL (≈ 30.8 µM)
Staphylococcus aureus [2]
  MIC: 25 µg/mL (≈ 81.9 µM)
Staphylococcus aureus [3]
  MIC: 50 µg/mL (≈ 164 µM)
Francisella tularensis
  MIC: 7.8 µg/mL (≈ 25.6 µM)
Yersinia pestis
  MIC: ≥ 50 µg/mL
[1]
  IC50: 0.3 µM
Escherichia coli [4]
  MIC: > 200 µg/mL
Escherichia coli [5]
  MIC: 6.25 µg/mL (≈ 20.5 µM)

## Clc1ccc(Cn2cnc3ccccc32)c(Cl)c1
[1]
  IC50: 22 µM

## Cc1nc2ccccc2n1Cc1ccc(Cl)c(Cl)c1
Bacillus anthracis
  MIC: 25 µg/mL (≈ 85.9 µM)
Staphylococcus aureus [2]
  MIC: 50 µg/mL (≈ 172 µM)
Francisella tularensis
  MIC: 9.4 µg/mL (≈ 32.3 µM)
Yersinia pestis
  MIC: ≥ 50 µg/mL
[1]
  IC50: 3.2 µM
Escherichia coli [4]
  MIC: 50 µg/mL (≈ 172 µM)
Escherichia coli [5]
  MIC: 25 µg/mL (≈ 85.9 µM)

## O=C(NC(=O)c1cc(-c2ccc(Cl)cc2)oc1C(F)(F)F)c1ccccc1O
DL21 (DE3)
  inhibition: 39%

## Cc1cc2ncn(C(=O)c3cccc(Cl)c3)c2cc1C
[1]
  IC50: > 100 µM

## Cc1cc2ncn(Cc3ccc(Cl)cc3)c2cc1C
Bacillus anthracis
  MIC: > 50 µg/mL
Staphylococcus aureus [2]
  MIC: > 50 µg/mL
Francisella tularensis
  MIC: 15.6 µg/mL (≈ 57.6 µM)
Yersinia pestis
  MIC: > 50 µg/mL
[1]
  IC50: 0.3 µM
Escherichia coli [4]
  MIC: > 50 µg/mL
Escherichia coli [5]
  MIC: 12.5 µg/mL (≈ 46.2 µM)

## Clc1cccc(Cn2cnc3ccccc32)c1
[1]
  IC50: 85 µM

## COc1ccc(Cn2cnc3ccccc32)cc1
[1]
  IC50: 38 µM

## Cc1ccc(Cn2cnc3ccccc32)cc1
[1]
  IC50: 90 µM

## Clc1ccc(Cn2cnc3ccccc32)cc1
[1]
  IC50: 27 µM
DL21 (DE3)
  inhibition: 70%

## Brc1ccc(Cn2cnc3ccccc32)cc1
[1]
  IC50: 27.4 µM
